High-throughput results as filed in PubChem.
Only some compounds are listed: those with a hit (about 2.5% of all), similar ones and a draw of the others.
EWS-Fli block = inhibitors of EWS/Fli oncoprotein transcriptional activity; A673 NR0B1-luciferase reporter, viability-normalised; inhibition, % at 12.6 µM; 350,000 tested, 0.67% active; AID 651661;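 active means mean inhibition of at least 50% after viability correction, with every replicate also passing that limit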;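 further: firefly luciferase signal divided by Alamar Blue viability fluorescence both relative to DMSO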
N-glyco inh = blocks N-linked glycosylation in D54 reporter cells; D54 ERlucT glycosylation luciferase reporter, 24 h; percent of 100 nM tunicamycin response; reporter increase, % at 12.5 µM; 360,000 tested, 0.23% active;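 active means mean luciferase reporter signal, scaled so untreated is 0 and the glycosylation-blocking control 100, at or above a set limit in every replicate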;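 further: luciferase carries N-glycosylation sites so blocking glycosylation raises the light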
HIV Env fusion = blocks HIV Env-driven cell-cell fusion; HeLa-JRFL Env/CEM21 cell fusion, luciferase; inhibition, % at 12.3 µM; 360,000 tested, 1.1% active; AID 651610;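 active means mean replicate inhibition score of at least 50 and every replicate individually at or above 50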
FN deposit inh = fibronectin deposition inhibition; AH1F fibroblasts, Alexa488-fibronectin deposition fluorescence, overnight; inhibition, % at 12.6 µM; 350,000 tested, 0.086% active;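 active means mean inhibition across replicates of 30% or more, regardless of how many single replicates reach that level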
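Material: AH1F fibroblasts assembling fluorescent fibronectin matrix; amount: 10000 AH1F cells/well; medium: DMEM, 2% serum; reagent: Alexa488-fibronectin, 24 nM final in well; dosing: single compound dose, delivered by pin transfer; incubation: 1 h adhesion, overnight exposure; detection: fluorescence after three HBSS washes, excitation 485 nm, emission 525 nm; measure: fibronectin deposition inhibition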
MLL AF4-AF9 inh = MLL-AF4/AF9 protein interaction inhibition; AlphaScreen, biotin-AF4 peptide binding to FLAG-AF9; P42568; 350,000 tested, 0.47% active; AID 651704; inhibition, % at 10 µM;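 active means every replicate reaching a set inhibition limit, whatever the replicate mean, cut at about 25% in these data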
Target sequence (P42568 whole entry, looked up): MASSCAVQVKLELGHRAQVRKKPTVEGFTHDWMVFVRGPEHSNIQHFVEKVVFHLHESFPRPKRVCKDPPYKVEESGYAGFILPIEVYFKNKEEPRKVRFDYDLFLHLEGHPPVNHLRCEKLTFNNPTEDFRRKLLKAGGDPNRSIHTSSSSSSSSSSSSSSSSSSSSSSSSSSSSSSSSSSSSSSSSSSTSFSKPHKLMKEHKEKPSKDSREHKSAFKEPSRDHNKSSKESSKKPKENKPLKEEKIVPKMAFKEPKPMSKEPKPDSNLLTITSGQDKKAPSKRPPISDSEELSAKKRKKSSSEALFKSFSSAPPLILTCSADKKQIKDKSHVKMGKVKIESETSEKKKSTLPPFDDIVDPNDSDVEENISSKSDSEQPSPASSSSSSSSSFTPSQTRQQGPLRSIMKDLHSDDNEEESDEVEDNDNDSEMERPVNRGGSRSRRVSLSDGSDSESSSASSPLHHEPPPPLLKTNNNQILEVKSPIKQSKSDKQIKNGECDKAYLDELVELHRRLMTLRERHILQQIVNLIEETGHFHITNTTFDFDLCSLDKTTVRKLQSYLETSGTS
PAX8 inh HTS = PAX8 transcriptional activity inhibition. RMG-I TPO-luciferase reporter, SteadyGlo, 24 h. 360,000 tested, 1.2% active. AID 652154. inhibition, % at 12.6 µM;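 active means mean replicate inhibition at least 60% with every replicate also reaching 60%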;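 further: luciferase light reporting Pax8 driven TPO promoter activity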
Hits are given with their value; 0 = inactive; ? = inconclusive; - = no result shown; ! = not active in a repeat; [ ] = dose if it differs, or a comment.

SMILES	EWS-Fli block	N-glyco inh	HIV Env fusion	FN deposit inh	MLL AF4-AF9 inh	PAX8 inh HTS
Cc1ccc(S(=O)(=O)N(C)C[C@@H]2Oc3ccc(NC(=O)C4CCCCC4)cc3CC(=O)N([C@H](C)CO)C[C@@H]2C)cc1	0	-	95.0[16.7 µM]	-	0	-
COc1ccc(NC(=O)C2(C)CCN2Cc2ccccc2OC(F)F)cc1OC (stereo not given)	0	0	71	0	0	0
Cc1cccc(Nc2nc(NCc3ccco3)c3ccccc3n2)c1	0	0	0	0	0	-
Cn1cnc(CCNC(=O)C[C@H]2CC[C@H]3[C@@H](COC[C@H](O)CN3C(=O)Nc3ccc(F)cc3)O2)c1	0	-	-	0	0	0
CC(=NCCN1CCN(C(C)=C2C(=O)c3ccccc3C2=O)CC1)C1=C(O)CC(C)(C)CC1=O	0	0	-	0	0	101.0
CCCCC1Cc2[nH]c(=S)[nH]c(=O)c2C(c2ccc3ccccc3c2)O1 (stereo not given)	0	-	0	0	0	0
COCC#Cc1ccc2c(c1)O[C@H](CN(C)C(=O)NC(C)C)[C@@H](C)CN([C@@H](C)CO)S2(=O)=O	0	-	0	0	0	-
NC(=O)[C@@H]1CC2(CC(c3cccc(NC(=O)CC(c4ccccc4)c4ccccc4)c3)=NO2)CN1C(=O)COc1ccc(Cl)cc1 (stereo not given in full)	0	0	0	0	0	76.9
COc1ccccc1NC(=O)N1CCCCN2[C@H](C1)[C@H](c1ccc(C#CC3CC3)cc1)[C@@H]2CO	0	-	-	-	0	0
Cc1ccccc1N1Cc2ccccc2C1=O	0	0	0	0	0	0
CC1CCN(C(=O)c2ncn3c2C(=O)NC[C@@H]3C)CC1	0	-	101	0	0	0
O=C(CCl)N1c2ccccc2Sc2ccc3ccccc3c21	-	0	-	-	-	-
CCCN(CCC)c1nc2ccccc2n2c(C)nnc12	-	0	0	0	-	0
CCOC(=O)c1csc(NC(=O)c2ccc(OCC)cc2)n1	53	0	0	0	0	0
COc1cc(-c2nc3cnccn3c2Nc2ccc(C)cc2)ccc1O	0	26.1	-	-	0	-
COc1ccc(NC(=O)Cn2ncc(Cl)c(Cl)c2=O)cc1S(=O)(=O)N1CCOCC1	0	0	0	-	-	83.5
CCCCCCCCN1C(=O)[C@H](CC(=O)NCCCCc2ccccc2)C[C@@]2(C(=O)OCC)CCCC=C12	0	-	69	0	0	0
COc1ccc(NC(=O)Nc2ccc3c(c2)C(=O)N([C@@H](C)CO)C[C@@H](C)[C@H](CN(C)C(=O)Nc2c(C)noc2C)OCCCC[C@H](C)O3)cc1	0	-	-	0	0	0
CCCC#Cc1ccc2c(c1)O[C@H](CN(C)Cc1ccccc1)[C@H](C)CN([C@H](C)CO)S2(=O)=O	0	-	0	0	-	0
O=C1CCC(=O)N1CC1CC2CCC1C2 (stereo not given)	63	0	0	0	0	0
COC(=O)C1=C(C)N(Cc2ccc(C(F)(F)F)cc2)C(=NCc2ccccc2)NC1c1cccc(Cl)c1 (stereo not given)	0	-	?	0	0	99.6
O=C(NCC[C@H]1CC[C@@H](NS(=O)(=O)c2ccc(F)cc2)[C@H](CO)O1)c1ccccc1F	0	-	-	-	0	-
CCOc1ccc(-n2c(=S)sc3c(=O)[nH]c(SCC(=O)NCC4CCCO4)nc32)cc1 (stereo not given)	0	0	-	0	0	110
Cc1cccc(S(=O)(=O)N[C@@H]2CC[C@@H](CCNS(=O)(=O)c3ccccc3F)O[C@H]2CO)c1	0	-	0	0	0	0
Nc1ccc(S(=O)(=O)c2ccc(N3CCOCC3)c(N)c2)cc1	0	0	80.6	0	0	0
CCCCn1c(NCc2ccncc2)nc2ccccc21	0	0	0	-	0	0
CCC(C)NS(=O)(=O)c1ccc(S(=O)(=O)N2CCCC3(CCCCC3)C2)cc1 (stereo not given)	-	0	77.4	-	-	0
